According to ChEMBL document CHEMBL1137834, “Synthesis of cinnamic acid derivatives and their inhibitory effects on LDL-oxidation, acyl-CoA:cholesterol acyltransferase-1 and -2 activity, and decrease of HDL-particle size” (Bioorg Med Chem Lett, 2004):

Key:
[1] = molecular target: T1, Sterol O-acyltransferase 2 (Homo sapiens) (UniProt O75908); assay: Inhibitory activity against human Acyl-CoA:cholesterol acyltransferase-2 at 30 ug/mL
T1 sequence (whole entry): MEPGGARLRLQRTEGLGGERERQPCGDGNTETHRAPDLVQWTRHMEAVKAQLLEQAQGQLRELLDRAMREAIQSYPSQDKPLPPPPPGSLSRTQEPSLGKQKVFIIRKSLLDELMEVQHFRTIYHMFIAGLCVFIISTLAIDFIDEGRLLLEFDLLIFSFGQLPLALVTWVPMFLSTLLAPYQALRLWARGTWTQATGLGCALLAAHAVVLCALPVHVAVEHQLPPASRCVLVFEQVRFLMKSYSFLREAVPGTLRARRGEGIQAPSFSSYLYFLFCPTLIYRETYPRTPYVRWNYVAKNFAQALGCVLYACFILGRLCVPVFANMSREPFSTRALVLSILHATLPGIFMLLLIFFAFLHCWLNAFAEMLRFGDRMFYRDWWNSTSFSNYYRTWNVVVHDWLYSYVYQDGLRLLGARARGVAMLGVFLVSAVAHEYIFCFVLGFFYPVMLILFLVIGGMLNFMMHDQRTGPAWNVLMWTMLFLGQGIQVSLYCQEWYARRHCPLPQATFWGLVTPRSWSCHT

Homo sapiens [2] = organism: Homo sapiens; assay: Antioxidant activity was determined by measuring the produced thiobarbituric acid reactive substance; type: functional
How it was run: (§1)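 Test compounds at final 1 µg/mL. Oxidation read as TBARS, expressed as nmol MDA/mg LDL and % inhibition against LDL + CuSO4 alone. Electromobility was also compared on 0.7% agarose gel.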

Homo sapiens [3] = organism: Homo sapiens; assay: Antioxidant activity against copper mediated low-density lipoproteins (LDL) oxidation; type: functional; how it was run: as §1
Oryctolagus cuniculus = organism: Oryctolagus cuniculus; assay: Compound inhibited the rHDL-particle rearrangement under presence of LDL at 37 degree C; type: functional
How it was run: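 rHDL particles (98 Å, 2 mg/mL preparation) were incubated at 37 °C for 24 h with human LDL (4 mg/mL preparation) and compound. Products were run on native 8–25% polyacrylamide gradient gel and stained with Coomassie to compare particle size.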

[4] = molecular target: T2, Sterol O-acyltransferase 2 (Homo sapiens, UniProt O75908); assay: Inhibitory activity against human Acyl-CoA:cholesterol acyltransferase-2
T2 sequence (O75908 whole entry): T1 sequence (whole entry)

| inhibition [1] [%] | IC50 (Homo sapiens [3]) [µM] | IC50 [4] [µM] | Compound | Activity (Homo sapiens [2]) | Inhibition (Oryctolagus cuniculus) [µM] |
| --- | --- | --- | --- | --- | --- |
| 0 |  |  | COC(=O)[C@H](C)NC(=O)/C=C/c1ccc(O)c(O)c1 | 91.5 nmol of MDA/mg of LDL |  |
|  |  |  | CC(C)(Sc1cc(C(C)(C)C)c(O)c(C(C)(C)C)c1)Sc1cc(C(C)(C)C)c(O)c(C(C)(C)C)c1 [PROBUCOL] | 263.1 nmol of MDA/mg of LDL |  |
| > 70 | 52 |  | COC(=O)[C@H](Cc1ccccc1)NC(=O)/C=C/c1ccc(O)cc1 | 269 nmol of MDA/mg of LDL | 307 |
| > 70 | 3 | 81 | O=C(CCc1ccc(O)c(O)c1)N[C@@H](CC(=O)OCc1ccccc1)C(=O)OCc1ccccc1 | 32.1 nmol of MDA/mg of LDL |  |
